In ChEMBL document CHEMBL2021893, “Synthesis, structure-activity relationship and in vitro anti-mycobacterial evaluation of 13-n-octylberberine derivatives” (2012):
In brackets after ≈: the same amount, converted by molar mass. Activity calls are given as the source filed them. The rule behind the calls is not given here.

Tested on: Mycobacterium tuberculosis
Assay: Antimycobacterial activity against drug-susceptible Mycobacterium tuberculosis H37Rv measured 24 hrs post dose by microplate alamar blue assay
Type: functional
Procedure, shortened: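 Two-fold serial drug dilutions in 7H9 medium in 48-well plates, with H37Rv suspension added to give 4 × 10^-4 mg/mL bacteria per well. Plates were incubated at 37 °C, and alamar blue was added at an optimal time. The read was visual at 24 h after reagent addition. MIC was taken as the lowest concentration preventing the colour change.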

Structure (SMILES)	MIC
CCCCCCCCc1c2[n+](cc3c(OC)c(OC)ccc13)CCc1cc(OCc3ccccc3)c(O)cc1-2.[Cl-]	2 µg/mL
CCCCCCCc1c2[n+](cc3c(OC)c(OC)ccc13)CCc1cc3c(cc1-2)OCO3	inactive
CCCCCCCCc1c2[n+](cc3c(OS(=O)(=O)c4ccc(C#N)cc4)c(OC)ccc13)CCc1cc3c(cc1-2)OCO3.[Cl-]	8 µg/mL
CCCCCCCCc1c2[n+](cc3c(OC)c(OC)ccc13)CCc1cc(OCCCC)c(OCCCC)cc1-2.[Cl-]	2 µg/mL
CCc1c2[n+](cc3c(OC)c(OC)ccc13)CCc1cc3c(cc1-2)OCO3	inactive
CCCCCCCCc1c2[n+](cc3c(OCCC)c(OC)ccc13)CCc1cc(OCCC)c(O)cc1-2.[Cl-]	4 µg/mL
CCCCCCCCc1c2[n+](cc3c(OC)c(OC)ccc13)CCc1cc3c(cc1-2)OCO3.[Cl-]	2 µg/mL
CCCCCCCCc1c2[n+](cc3c(OC)c(OC)ccc13)CCc1cc(OCC)c(OCC)cc1-2.[Cl-]	0.5 µg/mL
CCCCCCCCc1c2[n+](cc3c(OCCCC)c(OC)ccc13)CCc1cc(OCCCC)c(O)cc1-2.[Cl-]	8 µg/mL
CO[C@H]1/C=C/O[C@@]2(C)Oc3c(C)c(O)c4c(O)c(c(/C=N/N5CCN(C)CC5)c(O)c4c3C2=O)NC(=O)/C(C)=C\C=C\[C@H](C)[C@H](O)[C@@H](C)[C@@H](O)[C@@H](C)[C@H](OC(C)=O)[C@@H]1C [RIFAMPIN]	0.0625 µg/mL (≈ 0.0759 µM)
CCCCCCCCc1c2[n+](cc3c(OC)c(OC)ccc13)CCc1cc(OC)c(OC)cc1-2.[Cl-]	2 µg/mL
CCCCCCCCc1c2[n+](cc3c(OS(=O)(=O)c4ccc(C(F)(F)F)cc4)c(OC)ccc13)CCc1cc3c(cc1-2)OCO3.[Cl-]	16 µg/mL
CCCCCCCCc1c2[n+](cc3c(O)c(OC)ccc13)CCc1cc3c(cc1-2)OCO3.[Cl-]	4 µg/mL
CCCCCCCCc1c2[n+](cc3c(OC(=O)c4ccc(C)cc4)c(OC)ccc13)CCc1cc3c(cc1-2)OCO3.[Cl-]	4 µg/mL
CCCCCCCCc1c2[n+](cc3c(OCc4ccccc4)c(OC)ccc13)CCc1cc3c(cc1-2)OCO3.[Cl-]	4 µg/mL
CCCCCc1c2[n+](cc3c(OC)c(OC)ccc13)CCc1cc3c(cc1-2)OCO3	inactive
CCCCCCCCc1c2[n+](cc3c(OC)c(OC)ccc13)CCc1cc(OCCC)c(O)cc1-2.[Cl-]	4 µg/mL
CCCCCCCCc1c2[n+](cc3c(OCc4ccccc4)c(OC)ccc13)CCc1cc(OCc3ccccc3)c(O)cc1-2.[Cl-]	0.5 µg/mL
CCCCCCCCc1c2[n+](cc3c(OC)c(OC)ccc13)CCc1cc(O)c(O)cc1-2.[Cl-]	16 µg/mL
COc1ccc2c(C)c3[n+](cc2c1OC)CCc1cc2c(cc1-3)OCO2	inactive

Structure (SMILES)	MIC
COc1ccc2cc3[n+](cc2c1OC)CCc1cc2c(cc1-3)OCO2	inactive
CCCCCCCCc1c2[n+](cc3c(OCC)c(OC)ccc13)CCc1cc(OCC)c(OCC)cc1-2.[Cl-]	0.125 µg/mL
CCCCCCCCc1c2[n+](cc3c(OCCC)c(OC)ccc13)CCc1cc3c(cc1-2)OCO3.[Cl-]	2 µg/mL
CCCCCCCCc1c2[n+](cc3c(OC)c(OC)ccc13)CCc1cc3c(cc1-2)OCCO3.[Cl-]	2 µg/mL
CCCCCCCCc1c2[n+](cc3c(O)c(OC)ccc13)CCc1cc(O)c(O)cc1-2.[Cl-]	32 µg/mL
CCCCCCc1c2[n+](cc3c(OC)c(OC)ccc13)CCc1cc3c(cc1-2)OCO3	inactive
CCCCCCCCc1c2[n+](cc3c(OC(=O)c4ccc(OC)cc4)c(OC)ccc13)CCc1cc3c(cc1-2)OCO3.[Cl-]	4 µg/mL
NNC(=O)c1ccncc1 [ISONIAZID]	0.0625 µg/mL (≈ 0.456 µM)
CCCCCCCCc1c2[n+](cc3c(OCc4ccccc4)c(OC)ccc13)CCc1cc(OCc3ccccc3)c(OCc3ccccc3)cc1-2.[Cl-]	8 µg/mL
CCCCCCCCc1c2[n+](cc3c(OC)c(OC)ccc13)CCc1cc(OCCC)c(OCCC)cc1-2.[Cl-]	2 µg/mL
CCCCCCCCc1c2[n+](cc3c(OCCCC)c(OC)ccc13)CCc1cc3c(cc1-2)OCO3.[Cl-]	8 µg/mL
CCCCCCCCc1c2[n+](cc3c(OC)c(OC)ccc13)CCc1cc(OCC)c(O)cc1-2.[Cl-]	2 µg/mL
CCCCCCCCc1c2[n+](cc3c(OC)c(OC)ccc13)CCc1cc(OC)c(O)cc1-2.[Cl-]	2 µg/mL
CCCCCCCCc1c2[n+](cc3c(OCC)c(OC)ccc13)CCc1cc3c(cc1-2)OCO3.[Cl-]	4 µg/mL
CCCCCCCCc1c2[n+](cc3c(OC)c(OC)ccc13)CCc1cc(OCCCC)c(O)cc1-2.[Cl-]	8 µg/mL
CCCc1c2[n+](cc3c(OC)c(OC)ccc13)CCc1cc3c(cc1-2)OCO3	inactive
CCCCCCCCc1c2[n+](cc3c(OCC)c(OC)ccc13)CCc1cc(OCC)c(O)cc1-2.[Cl-]	4 µg/mL
CCCCCCCCc1c2[n+](cc3c(OC)c(OC)ccc13)CCc1cc(OCc3ccccc3)c(OCc3ccccc3)cc1-2.[Cl-]	8 µg/mL
CCCCc1c2[n+](cc3c(OC)c(OC)ccc13)CCc1cc3c(cc1-2)OCO3	inactive
